High-throughput results as filed in PubChem.
Hits are enriched below; roughly 3.1% of the tested compounds scored in any of these assays.
Ecoli rRNA inh = reduced GFP signal of wild-type E. coli, primary screen, bacterial rRNA inhibitor project, GFP/RFP fluorescence, OD600, single point; actives 1.6% (n = 350,000); E. coli WT GFP vs humanized-ribosome RFP mutants, 24 h; active compounds read low; DMSO median 0, no signal -100; AID 720706, 2013; GFP signal change (wild-type ribosome), % (no concentration beside the values);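 active = significant combined selectivity score with lowered wild-type GFP, culture density cut under 30%, mutant RFP and density less affected; inactive = any of these conditions unmet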
miR-122 sensor = miR-122 Renilla sensor signal increase in Huh7, primary screen, miR-122 inhibitor project, cell-based, single point, plate reader; Huh7 miR-122 Renilla luciferase sensor, 48 h; neutral wells = 0, positive control = 100; AID 602342, 2012; activation (reporter increase), % at 12.5 µM; actives 0.3% (n = 340,000);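 active = mean replicate activation score at least 90 and every replicate individually at or above 90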;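 also: higher luciferase means less miR-122 activity so hits act as miR-122 inhibitors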
Cneo AK release = Cryptococcus neoformans cell lysis inducers, primary screen, AK release luminescence, single concentration; C. neoformans lysis, adenylate kinase release luminescence, 4 h; normalised: neutral wells 0, clomiphene wells 100; lysis activity, % at 15 µM; actives 0.2% (n = 360,000);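 active = mean lysis activity across replicates of at least 80%, whatever share of replicates individually reach that level; inactive = mean lysis activity below 80%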
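Test system: log-phase Cryptococcus neoformans yeast cells. Input: 5 × 10^6 yeast cells/mL. Medium: fresh YPD growth medium. Doses: single dose. Incubation: static 4 h at 37 °C with compound, 1 h detection. Measured by: luminescent adenylate kinase detection reagent. Read-out: signal increase indicating cell lysis. Benchmarks: Clomiphene.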
F508del corr = F508del CFTR correction, initial screen, CFBE line, single point | CFBE cells, YFP halide quenching; stimulated with forskolin plus potentiator P3; % fluorescence drop versus neutral controls | activity (quench increase), % at 7.58 µM | actives 0.36% (n = 350,000);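 active = mean added fluorescence quench of at least 8% versus neutral control, with both replicates also reaching 8%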;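 also: cells transiently co-express mutant CFTR-F508del with the halide-sensitive YFP; corrector assay measuring rescue of mutant channel to the surface after 24 h compound exposure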
GSIS activator = GLuc luminescence reporter in INS-1E cells, primary screen for activators of glucose-dependent secretion of insulin; INS-1E GLuc reporter insulin secretion, 2-3 h; actives 0.61% (n = 370,000); AID 743287, 2014; activation, % at 16.6 µM;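 active = lowest replicate activation of at least 40%, so every replicate reaches that level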
HIV Env fusion = inhibitors of HIV-1 Env-driven cell-cell fusion, primary screen, HeLa-JRFL effector, CEM21 target cells, luciferase; inhibition, % at 12.3 µM; actives 1.1% (n = 360,000);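 active = mean replicate inhibition score of at least 50 and every replicate individually at or above 50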
Hits are given with their value; – = inactive; · = no result shown; [ ] = dose if it differs, or a comment.

SMILES | Ecoli rRNA inh | miR-122 sensor | Cneo AK release | F508del corr | GSIS activator | HIV Env fusion
CO[C@H]1CN(C)C(=O)c2ccc(NC(=O)C3CCCC3)cc2OC[C@@H](C)N(C(=O)CC2CC2)C[C@@H]1C | – | · | – | – | – | –
CC1Cc2cc(/C=C3/SC(=S)NC3=O)ccc2O1 (stereo not given) | -20 | – | – | – | · | –
CC(C)NC(=O)NC(=O)COC(=O)c1ccc(S(=O)(=O)Nc2ccccc2)cc1 | – | – | · | 23 | – | –
CN1[C@@H]2c3ccc(C4=CCCCC4)c(=O)n3C[C@H]1[C@H](CO)[C@H]2C(=O)NCc1cccc(F)c1 | – | – | – | – | – | ·
NNC(=O)C1C(O)CCC2CN3CCc4c([nH]c5ccccc45)C3CC21 (stereo not given) | – | · | – | – | 41 | –
Cc1cc(NC(=O)COC(=O)c2oc3c(ccc4ccccc43)c2C)no1 | – | – | – | · | 43 | –
CC(=O)Nc1ccc2c(c1)C(N1CC3CCC(CC3)C1)c1ccccc1-2 (stereo not given) | – | – | – | – | – | 67
O=C(CN1C(=O)/C(=C/c2ccc(F)cc2)SC1=S)N1CCN(CCc2ccccn2)CC1 | -30 | – | – | – | – | –
Cc1cc(=O)[nH]c(SCC(=O)c2ccccc2)c1C#N | · | – | – | · | 43 | ·
O=C(Nc1ccccc1N1CCN(C(=O)c2ccccc2)CC1)c1ccc(Cl)cc1 | – | – | – | – | – | –
CCC(=O)NC(=S)Nc1cccc(Cl)c1N1CCCCC1 | · | – | – | · | · | 73.3
COc1cc2ccc(C(C)=O)cc2cc1OC | – | – | – | – | 48 | –
Cc1cc2ccccn2c1C(=O)Nc1cccc(Cl)c1 | -33 | – | · | – | – | –
Cc1ccc(C(=O)N/C(=C\c2cccs2)C(=O)NC2CCCCC2)cc1 | -25 | – | – | – | – | ·
Cc1cccc(NC(=S)N(Cc2ccc(Br)cc2)Cc2ccc(C(=O)O)cc2)c1 | – | – | – | – | – | –
COCC(=O)N1[C@H](CO)[C@@H](c2ccccc2)[C@H]1CNC(=O)c1ccccn1 | – | – | – | – | – | ·
O=C(Nc1cc(C(F)(F)F)ccc1N1CCOCC1)C1=NN(c2ccccc2)C(=O)CC1 | – | · | – | – | – | –
Nc1nc(Nc2ccc(Cl)cc2)nc(NCc2ccco2)c1[N+](=O)[O-] | – | – | – | – | – | 59
Cc1nc(NC(=O)c2cccc(-c3cc4ccccc4oc3=O)c2)ccc1Br | · | · | · | · | 73 | –
CC(=O)NC(c1ccc(Cl)cc1)c1ccc2cccnc2c1O (stereo not given) | – | – | – | 12 | · | –
CCNC(=O)C[C@@H]1CC[C@H]2[C@@H](COC[C@H](O)CN2C(=O)c2cc(Cl)cc(Cl)c2)O1 | – | – | – | – | – | ·
CNC(=O)CS(=O)(=O)CC(=O)Nc1cc(OC(C)C)c(Cl)cc1Cl | – | – | · | – | – | –
COc1ccc(OC)c(C(=O)Cn2nnc(-c3ccc(N4CCOCC4)cc3)n2)c1 | – | – | – | 10 | – | –
O=C(CN1CCCC1)Nc1cc(C(F)(F)F)ccc1Cl | – | – | · | – | – | –
O=C(O)C[C@@H]1CC[C@@H](NC(=O)c2ccncc2)[C@H](CO)O1 | – | – | – | – | – | 63[16.7 µM]
SMILES | Ecoli rRNA inh | miR-122 sensor | Cneo AK release | F508del corr | GSIS activator | HIV Env fusion
Cc1onc(-c2c(Cl)cccc2Cl)c1C(=O)Nc1ccc2c(c1)OCO2 | -22 | · | – | – | – | ·
COc1ccc2c3c([nH]c2c1)[C@H](CO)N(C(=O)C1CCOCC1)CC31CN(Cc2nccs2)C1 | – | · | · | – | – | ·
COc1cccc(CNc2nc3cc(-c4ccccc4)sc3c(=O)n2C)c1OC | – | – | – | – | – | 66
OC(c1ccccc1)(c1ccccc1)C1CCN(CCCOc2ccc3c(c2)CCCC3)CC1 | – | · | · | – | 761.6 | –
COc1cc(C(C[N+](=O)[O-])c2c(N)n(C)c(=O)n(C)c2=O)ccc1O (stereo not given) | – | · | · | – | – | –
Clc1ccc(CSc2nnc(-c3ccc4c(c3)OCO4)o2)cc1 | · | – | – | · | – | ·
CSc1ncccc1C(=O)OCC(=O)Nc1cccc(S(=O)(=O)N2CCOCC2)c1 | – | – | – | – | · | ·
CCCNC(=O)NNC(=O)c1cc(-c2ccc3c(c2)OCO3)nc2ccccc12 | – | 102 | – | – | – | –
c1ccc2c(c1)C1=NCCN1c1ccccc1-2 | – | · | · | 11.3 | – | –
COCC(=O)Nc1ccc2c(c1)[C@@H]1C[C@H](CC(=O)NCc3ccccc3F)O[C@@H](CO)[C@@H]1O2 | – | – | – | – | – | –
C[C@@H]1CN([C@@H](C)CO)C(=O)c2cccc(NC(=O)c3nc4ccccc4s3)c2O[C@H]1CN(C)Cc1ccc(C(=O)Nc2ccccc2N)cc1 | – | – | – | – | – | ·
COc1ccc(NC(=O)N(C)C[C@@H]2OCCCC[C@H](C)Oc3ccc(NS(=O)(=O)c4cccs4)cc3C(=O)N([C@H](C)CO)C[C@H]2C)cc1 | – | – | – | – | – | –
Cc1ccc(NC(=S)N=Nc2c(O)[nH]c3ccccc23)cc1 | – | · | · | – | – | –
COc1ccc(NC(=O)Nc2ccc3c(c2)C(=O)N([C@H](C)CO)C[C@@H](C)[C@@H](CN(C)C(=O)CCC(F)(F)F)OCCCC[C@H](C)O3)cc1 | – | – | 95 | – | – | –
COc1cccc(-c2ccc3c(c2)[C@H]2[C@H](CCN2C(=O)NC2CCCCC2)[C@@H](CO)N3C)c1 | – | · | · | – | – | –
O=C(NCc1ccccc1)c1nc2ccccc2s1 | -29.7 | – | – | – | – | –
